Reference: ChEMBL document CHEMBL3774332, “Synthesis, biological evaluation and molecular modeling of pseudo-peptides based statine as inhibitors for human tissue kallikrein 5” (Eur J Med Chem, 2016)
pIC50, pKi: −log10 of the molar value. Activity calls are given as the source filed them. The calls are words filed in the database; no cut-off is given here.

Experiments:
[1] = target: Kallikrein-1 (Homo sapiens) (UniProt P06870); test: Inhibition of human KLK1 using Abz-KLRSSKQ-EDDnp as substrate at 10 to 100 uM preincubated for 5 mins followed by substrate addition by spectrofluorimetric analysis
Outline: (§1)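 Residual-activity screen in 50 mM Tris–HCl, pH 7.5. Compound stocks in DMSO:H2O 1:1 were diluted to 10 µM final, and in some runs raised to 100 µM. Inhibitor was incubated with enzyme for 5 min at 37°C. Substrate was then added: Abz-KLRSSKQ-EDDnp for KLK1, KLK5 and KLK6, or Abz-KLYSSKQ-EDDnp for KLK7. Fluorescence was read at ex 320 nm, em 420 nm and compared with an inhibitor-free control.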

[2] = target: Kallikrein-7 (Homo sapiens) (UniProt P49862); test: Inhibition of human KLK7 using Abz-KLYSSKQ-EDDnp as substrate at 10 to 100 uM preincubated for 5 mins followed by substrate addition by spectrofluorimetric analysis; outline: as §1
[3] = Solubility in aqueous buffer solution at >1 uM; assay type: physicochemical
Outline: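 Solubility was tested in the aqueous assay buffer (50 mM Tris–HCl, pH 7.5) before enzymatic assays, at concentrations above 1.0 µM.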

[4] = target: Kallikrein-5 (Homo sapiens) (UniProt Q9Y337); test: Inhibition of human KLK5 using Abz-KLRSSKQ-EDDnp as substrate at 10 to 100 uM preincubated for 5 mins followed by substrate addition by spectrofluorimetric analysis; outline: as §1
[5] = target: Kallikrein-6 (Homo sapiens) (UniProt Q92876); test: Inhibition of human KLK6 using Abz-KLRSSKQ-EDDnp as substrate at 10 to 100 uM preincubated for 5 mins followed by substrate addition by spectrofluorimetric analysis; outline: as §1
[6] = target: Kallikrein-7 (Homo sapiens) (UniProt P49862); test: Inhibition of human KLK7 using Abz-KLYSSKQ-EDDnp as substrate at 10 uM preincubated for 5 mins followed by substrate addition by spectrofluorimetric analysis; outline: as §1
Kallikrein-5 [7] = target: T1, Kallikrein-5 (Homo sapiens, UniProt Q9Y337); test: Competitive inhibition of human KLK5 using Abz-KLRSSKQ-EDDnp as substrate preincubated for 5 mins followed by substrate addition by Lineweaver-Burk plot analysis
T1 sequence (Q9Y337 whole entry): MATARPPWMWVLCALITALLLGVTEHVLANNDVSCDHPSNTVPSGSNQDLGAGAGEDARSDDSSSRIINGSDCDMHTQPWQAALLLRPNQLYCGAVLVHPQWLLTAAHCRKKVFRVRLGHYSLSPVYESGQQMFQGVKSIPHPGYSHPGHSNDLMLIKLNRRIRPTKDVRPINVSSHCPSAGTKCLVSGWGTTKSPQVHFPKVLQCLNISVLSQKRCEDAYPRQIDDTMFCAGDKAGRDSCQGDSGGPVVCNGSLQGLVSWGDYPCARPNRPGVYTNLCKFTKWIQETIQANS
Outline: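 Human KLK5 (0.02 µg) was preincubated with inhibitor for 5 min at 37°C in 50 mM Tris–HCl, pH 7.5. Reaction was started with FRET substrate Abz-KLRSSKQ-EDDnp and read by fluorescence (ex 320 nm, em 420 nm). Initial rates were measured without inhibitor and at four inhibitor concentrations. Ki was taken as the x-intercept of 1/V0 versus inhibitor concentration at constant substrate. Mode was assigned from Lineweaver–Burk plots.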

[8] = target: Kallikrein-5 (Homo sapiens) (UniProt Q9Y337); test: Inhibition of human KLK5 using Abz-KLRSSKQ-EDDnp as substrate at 10 uM preincubated for 5 mins followed by substrate addition by spectrofluorimetric analysis; outline: as §1
[9] = target: Kallikrein-6 (Homo sapiens) (UniProt Q92876); test: Inhibition of human KLK6 using Abz-KLRSSKQ-EDDnp as substrate at 10 uM preincubated for 5 mins followed by substrate addition by spectrofluorimetric analysis; outline: as §1
[10] = target: Kallikrein-1 (Homo sapiens) (UniProt P06870); test: Inhibition of human KLK1 using Abz-KLRSSKQ-EDDnp as substrate at 10 uM preincubated for 5 mins followed by substrate addition by spectrofluorimetric analysis; outline: as §1
Kallikrein-5 [11] = target: T1, Kallikrein-5; test: Inhibition of human KLK5 using Abz-KLRSSKQ-EDDnp as substrate preincubated for 5 mins followed by substrate addition by spectrofluorimetric analysis
Outline: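 Assay in 50 mM Tris–HCl, pH 7.5, with 0.02 µg human KLK5 and inhibitor incubated 5 min at 37°C before adding Abz-KLRSSKQ-EDDnp. Fluorescence was read at ex 320 nm, em 420 nm. IC50 came from rates at five or more inhibitor concentrations across 0.01–1.0 µM. Values are means ± SD of three independent experiments.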

[12] = target: Kallikrein-6 (Homo sapiens) (UniProt Q92876); test: Inhibition of human KLK6 using Abz-KLRSSKQ-EDDnp as substrate at >1 uM preincubated for 5 mins followed by substrate addition by spectrofluorimetric analysis
[13] = target: Kallikrein-7 (Homo sapiens) (UniProt P49862); test: Inhibition of human KLK7 using Abz-KLYSSKQ-EDDnp as substrate at >1 uM preincubated for 5 mins followed by substrate addition by spectrofluorimetric analysis
[14] = target: Kallikrein-5 (Homo sapiens) (UniProt Q9Y337); test: Inhibition of human KLK5 using Abz-KLRSSKQ-EDDnp as substrate at >1 uM preincubated for 5 mins followed by substrate addition by spectrofluorimetric analysis
[15] = target: Kallikrein-1 (Homo sapiens) (UniProt P06870); test: Inhibition of human KLK1 using Abz-KLRSSKQ-EDDnp as substrate at >1 uM preincubated for 5 mins followed by substrate addition by spectrofluorimetric analysis

Sequence of Kallikrein-1 (Homo sapiens) (P06870 25-262 limits assumed): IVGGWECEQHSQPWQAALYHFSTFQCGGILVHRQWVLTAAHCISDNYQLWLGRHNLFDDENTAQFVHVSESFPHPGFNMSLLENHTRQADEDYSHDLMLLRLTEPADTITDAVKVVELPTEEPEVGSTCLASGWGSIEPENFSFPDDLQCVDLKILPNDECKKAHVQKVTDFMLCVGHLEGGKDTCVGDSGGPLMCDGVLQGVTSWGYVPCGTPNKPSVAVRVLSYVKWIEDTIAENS
Sequence of Kallikrein-7 (Homo sapiens) (P49862 30-253 limits assumed): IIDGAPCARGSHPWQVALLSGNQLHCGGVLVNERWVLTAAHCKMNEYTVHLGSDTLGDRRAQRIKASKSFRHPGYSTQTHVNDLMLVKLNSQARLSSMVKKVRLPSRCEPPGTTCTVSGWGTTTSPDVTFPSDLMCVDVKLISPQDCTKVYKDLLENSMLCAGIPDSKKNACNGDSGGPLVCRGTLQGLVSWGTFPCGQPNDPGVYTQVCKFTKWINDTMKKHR

SMILES | inhibition [1] | inhibition [2] | solubility [3] | inhibition [4] | inhibition [5] | inhibition [6] | pKi (Kallikrein-5 [7]) | inhibition [8] | inhibition [9] | inhibition [10] | pIC50 (Kallikrein-5 [11]) | inhibition [12] | inhibition [13] | inhibition [14] | inhibition [15]
COC(=O)[C@@H]1CCCN1C(=O)C[C@H](O)[C@H](Cc1ccccc1)NC(=O)OC(C)(C)C |  |  | soluble |  |  | inactive | 6.89 | Active | inactive | inactive | 6.91 |  |  |  | 
CC(C)(C)OC(=O)N[C@@H](Cc1ccccc1)[C@@H](O)CC(=O)N1CCC[C@H]1C(=O)O | inactive | inactive | soluble | inactive | inactive |  |  |  |  |  |  |  |  |  | 
CC(C)(C)OC(=O)N[C@@H](Cc1ccccc1)[C@@H](O)CC(=O)N[C@@H](Cc1ccccc1)C(=O)N[C@H]1CO[C@H]2[C@@H]1OC[C@H]2OCc1ccccc1 |  |  | Insoluble |  |  |  |  |  |  |  |  | inactive | inactive | inactive | inactive
CC(C)(C)OC(=O)N[C@@H](Cc1ccccc1)[C@@H](O)CC(=O)N1CCC[C@H]1C(=O)N[C@H]1CO[C@H]2[C@@H]1OC[C@H]2OCc1ccccc1 |  |  | Insoluble |  |  |  |  |  |  |  |  | inactive | inactive | inactive | inactive

Continued, values first:

inhibition [1] | inhibition [2] | solubility [3] | inhibition [4] | inhibition [5] | inhibition [6] | pKi (Kallikrein-5 [7]) | inhibition [8] | inhibition [9] | inhibition [10] | pIC50 (Kallikrein-5 [11]) | inhibition [12] | inhibition [13] | inhibition [14] | inhibition [15] | SMILES
inactive | inactive | soluble | inactive | inactive |  |  |  |  |  |  |  |  |  |  | CC(C)[C@H](NC(=O)C[C@H](O)[C@H](Cc1ccccc1)NC(=O)OC(C)(C)C)C(=O)O
 |  | soluble |  |  | inactive | 6.89 | Active | inactive | inactive | 6.94 |  |  |  |  | COC(=O)[C@@H](NC(=O)C[C@H](O)[C@H](Cc1ccccc1)NC(=O)OC(C)(C)C)C(C)C
 |  | soluble |  |  | inactive | 6.92 | Active | inactive | inactive | 6.95 |  |  |  |  | COC(=O)[C@H](Cc1ccccc1)NC(=O)C[C@H](O)[C@H](Cc1ccccc1)NC(=O)OC(C)(C)C
 |  | Insoluble |  |  |  |  |  |  |  |  | inactive | inactive | inactive | inactive | CC(C)[C@H](NC(=O)C[C@H](O)[C@H](Cc1ccccc1)NC(=O)OC(C)(C)C)C(=O)N[C@H]1CO[C@H]2[C@@H]1OC[C@H]2OCc1ccccc1
inactive | inactive | soluble | inactive | inactive |  |  |  |  |  |  |  |  |  |  | CC(C)(C)OC(=O)N[C@@H](Cc1ccccc1)[C@@H](O)CC(=O)N[C@@H](Cc1ccccc1)C(=O)O
